Screening data deposited in PubChem BioAssay by several laboratories.
A selection: hits, their analogues and other compounds. The true share with any hit is near 2.2%.
RORA act: RORA (human) activation; CHO-K1 Gal4-RORA LBD luciferase reporter, luminescence; percent increase over mock-subtracted basal signal; activation, % at 10 µM; hit rate 1.5% among 65,000; P35398;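 active = activation above the mean of all tested compounds plus 3 SD, cut at about 49% in these data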;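 note: 0% = DMSO-treated RORA cells and 100% = added signal equal to DMSO minus mock-transfected cells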
Target sequence (P35398 whole entry, looked up, the tested form may be a part): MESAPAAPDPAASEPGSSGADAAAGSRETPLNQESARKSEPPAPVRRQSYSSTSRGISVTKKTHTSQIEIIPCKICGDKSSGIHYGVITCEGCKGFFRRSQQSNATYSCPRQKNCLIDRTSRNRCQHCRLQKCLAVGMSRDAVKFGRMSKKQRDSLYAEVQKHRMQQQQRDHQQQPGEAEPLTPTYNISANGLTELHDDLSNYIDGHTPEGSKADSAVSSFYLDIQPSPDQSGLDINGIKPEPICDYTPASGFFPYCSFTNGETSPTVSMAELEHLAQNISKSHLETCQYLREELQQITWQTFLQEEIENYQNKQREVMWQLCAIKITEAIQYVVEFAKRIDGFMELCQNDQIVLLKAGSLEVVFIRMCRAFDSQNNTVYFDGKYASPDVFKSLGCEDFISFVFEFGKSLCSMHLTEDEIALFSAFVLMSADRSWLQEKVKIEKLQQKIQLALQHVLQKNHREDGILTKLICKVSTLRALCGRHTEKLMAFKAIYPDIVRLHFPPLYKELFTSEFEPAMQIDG
AP complement: orthogonal test for alternative complement pathway inhibitors; Human serum alternative complement pathway, LPS-coated ELISA, C3 deposition; tested in compound mixtures; inhibition, % at 5 µM; hit rate 0.08% among 62,000; AID 1235;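 active = inhibition above 30% in each of the two pooled mixtures holding the compound, so the lower value exceeds 30%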;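 note: 0% = serum in Mg-EGTA without compound and 100% = EDTA serum blank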
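Medium: diluted human serum in Mg2+-EGTA GVB++. Assay system: human serum complement alternative pathway, C3 deposition onto LPS. Also added: Plate-bound LPS. Technique: Anti-C3 ELISA, OD 450 nm. Measure: percent inhibition. Incubation: 1 h at 37 °C. Dosing: 5 µM each compound, pools of ten, 50 µM per pool.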
MT1-MMP txn act: activates MT1-MMP transcription; HT1080 MT1-MMP promoter luciferase reporter, luminescence, overnight; hits give high values; activation factor at 10 µM; hit rate 0.16% among 86,000;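 active = activation factor of at least 2 for MT1-MMP transcription at 10 µM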
SF1 activator: activates the human nuclear receptor SF-1. Q13285. CHO-K1 Gal4-SF-1 LBD luciferase reporter; % increase over DMSO SF-1-specific signal. activation, % at 10 µM. hit rate 1.9% among 65,000. AID 522;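 active = activation above the mean activation of all tested compounds plus 3 SD, cut at about 50% in these data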
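Assay system – CHO-K1 cells with Gal4–hSF-1 LBD chimera plus Gal4-driven luciferase · Quantity – 4,000 cells per well · Times – compound added 1 h post-seeding, 20 h exposure at 37 °C, 5% CO2 · Measured by – luciferase light emission · Benchmarks – DMSO and mock-transfected background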
TNAP act DEA: human TNAP activation, intermediate phosphate acceptor | activation factor at 20 µM | P05186 | 64,000 tested, under 10 active | purified TNAP, CDP-star luminescence, 100 mM DEA, 30 min; hits give high values; scale: 0 levamisole-inhibited, 1 vehicle-only enzyme | AID 813;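 active = activation factor of at least 2 at 20 µM, relative to controls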
Ec RNAP inh: Escherichia coli RNA polymerase inhibition; inhibition, %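 (tested at 10 µM)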; hit rate 0.2% among 62,000; AID 559; E. coli RNA polymerase, fluorescence transcription assay; P0A8V2; in the data active = inhibition above about 20%;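 note: 0% = enzyme without compound and 100% = no enzyme blank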
Active calls of the source: *; nt = no result shown.

SMILES | RORA act | AP complement | MT1-MMP txn act | SF1 activator | TNAP act DEA | Ec RNAP inh
O=C(COc1ccccc1Cl)NC(=O)NC1CCCC1 | 20 | 0 | 1.4 | 53* | 0.9 | 7
CCOC(=O)c1sc2nc3c(cc2c1N)COC(C)(C)C3 | 39 | 9 | 1.1 | 53* | 1 | 4
COC(=O)c1ccc(NC(=O)CN(c2ccc(OC)cc2)S(C)(=O)=O)cc1 | 66* | 4 | 1.9 | 75* | 1 | 6
CCN(CC)C(=O)c1sc2nc(-c3ccc(OC)cc3)cn2c1C | 98* | 1 | 1.5 | 80* | 1 | -1
O=C(Nc1ccc2oc(-c3ccccc3Cl)nc2c1)c1cncc(Br)c1 | 4 | 7 | 1 | 6 | 0.9 | 7
COC(=O)c1cc2c(=O)n3ccccc3nc2n(C)c1=N | 24 | 32* | 1.1 | -22 | 1 | -50
Cc1noc(C(=O)Nc2sc3c(c2C#N)CCC3)c1Cl | 52* | 8 | 1.2 | 48 | 0.9 | 6
Cc1ccc(CNC(=O)[C@H](C)[C@@H]2C[C@@]2(C)[C@@H](NC(=O)OCc2ccccc2)c2ccccc2)o1 | nt | nt | 1.1 | nt | nt | nt
Cc1nc2ccc(NC(=O)c3ccc(Cl)s3)cc2s1 | 80* | 19 | 1.5 | 76* | 1 | 8
CN(C)C=Nc1ccc2nn(-c3ccccc3)nc2c1 | 48 | 1 | 1.4 | 74* | 1 | -30
CCOC(=O)CSc1nc(-c2ccncc2)ccc1C#N | 16 | nt | 1.1 | 80* | 0.8 | 3
O=C(CCSc1ccccc1)N1CCOCC1 | 32 | 16 | 1.4 | 52* | 1 | 6
CN1CCN(S(=O)(=O)c2ccc(Br)s2)CC1 | 63* | -21 | 1.3 | -24 | 0.9 | 9
Cc1cc2nnc(SCC(=O)OC(C)C)n2c2ccccc12 | nt | nt | 1.1 | nt | nt | nt
CC1(C)Cc2c(C#N)c(N3CCN(C(=O)c4ccccc4)CC3)nc(-c3ccco3)c2CS1 | -25 | nt | 1 | -4 | 0.9 | 10
COc1ccc(C(C)(C)C)cc1NC(=O)Nc1ccc2c(c1)OCO2 | -11 | -1 | 1 | -8 | 0.8 | 8
CCCCC(=O)Nc1ccc(Cl)cn1 | 3 | -6 | 1.6 | 5 | 0.9 | -11
COCCn1c(SCC(=O)c2ccc(F)cc2)nnc1C(C)C | -16 | 4 | 1.1 | 13 | 0.9 | 9
CCOC(=O)N1CCC(Nc2nc3ccccc3nc2NS(=O)(=O)c2ccc(Cl)cc2)CC1 | 21 | 18 | 1.7 | 54* | 1 | 2
O=C(CN1CCCCC1)Nc1cccc(-n2cnnn2)c1 | -28 | 8 | 1 | -14 | 0.9 | 8
Cc1cc(NC(=O)c2ccco2)ncc1NC(=O)Cc1ccccc1 | 57* | 13 | 1.9 | 41 | 0.8 | 7
Cc1ccc2nc(NC(=O)c3ccc(Cn4cc(Cl)cn4)o3)sc2c1 | 55* | nt | 1.1 | 13 | nt | nt
Cc1nnc2sc(-c3cc4ccccc4o3)nn12 | 57* | 6 | 1.3 | 34 | 0.9 | 5
CC(=O)Nc1c(O)nc(SCC(=O)Nc2ccc(C(C)=O)cc2)[nH]c1=O | 58* | 3 | 1.7 | 50* | 0.9 | 4
Cn1ncc(N=Cc2ccccc2)c1C(=O)Nc1cccc(Cl)c1 | nt | nt | 1.1 | nt | nt | nt
SMILES | RORA act | AP complement | MT1-MMP txn act | SF1 activator | TNAP act DEA | Ec RNAP inh
COc1ccc(-c2cc3ccccc3n2CC(O)CN2CCN(CCO)CC2)cc1 (stereo not drawn) | -23 | 11 | nt | 13 | 1 | 6
CCC(=O)c1cn(CC(=O)NCc2cccnc2)c2ccccc12 | -13 | 1 | 1.1 | 1 | 1 | 6
CCN1CCN(Cc2ccc(NC(=O)Nc3ccccc3OC)cc2)CC1 | 49* | -5 | 1.3 | 29 | 1.1 | -1
COc1ccc2c(c1OC)C(=O)N(c1cccc(C(F)(F)F)c1)C2 | 30 | -10 | 1.7 | 59* | 1 | 7
CCOc1ccc(C(=O)N2CCC(C(=O)c3ccc4c(c3)OCCO4)CC2)cc1 | 10 | 4 | 0.9 | -7 | 0.9 | 10
Oc1ccccc1C1=Nc2nc3ccccc3n2C(c2ccccc2)C1 (stereo not drawn) | 81* | -2 | 1.3 | 42 | 0.9 | 2
CCc1nnc(NC(=O)C2CCN(C(=O)NC3CCCCC3)CC2)s1 | 4 | 34* | 1.1 | 21 | 1 | -4
CCCSc1nnc(-c2c[nH]c3ccccc23)n1C | 30 | -12 | 1.3 | 52* | 0.9 | 6
c1csc(-c2cnc3ccccc3n2)c1 | 95* | 3 | 1.1 | 50* | 0.9 | 5
COc1ccc2c(c1)C(=O)c1ccccc1CO2 | nt | nt | 1.4 | nt | nt | nt
CCc1ccc2oc(=O)cc(CN3CCN(c4ccc(F)cc4)CC3)c2c1 | 4 | 12 | 1.2 | -10 | 0.9 | 6
COc1ccc(-c2cn3c(C)c(C(=O)Nc4cc(NC(C)=O)ccc4OC)sc3n2)cc1 | 23 | 3 | 1.1 | 16 | 0.9 | 1
CCOc1cc(C(=S)N2CCCCC2)ccc1OCC(=O)NCc1ccccc1 | nt | nt | 1 | nt | nt | nt
COC(=O)c1ccc(C#CC(NP(=O)(c2ccccc2)c2ccccc2)c2ccccc2)cc1 (stereo not drawn) | nt | nt | 1.2 | nt | nt | nt
Cc1ccc(C2=Nc3ccccc3NC(C)(c3ccc(C)o3)C2)o1 (stereo not drawn) | 53* | -11 | 1.2 | 106* | 0.9 | -16
O=C(Nc1cccc(F)c1)c1c(F)c(F)c(F)c(F)c1F | -34 | 17 | 1 | -8 | 0.9 | 0
COc1ccc(-n2ncc3c(NCc4ccccn4)ncnc32)cc1 | 36 | 8 | 1.4 | 56* | 0.9 | 10
Cn1ncc2c1ncn1nc(CCc3ccccc3)nc21 | 44 | -2 | 1.5 | 50* | 0.4 | 5
Cc1nc2sc(-c3ccccc3)cc2c(=O)n1-n1cccc1 | -2 | -1 | 1.5 | 89* | 0.9 | 6
Cc1cc(N2CCN(C(=O)c3ccco3)CC2)n2ncc(-c3ccccc3)c2n1 | 30 | 5 | 1.9 | 65* | 1 | 7
CCCCn1cnc2c(c1=O)c1nc3ccccc3nc1n2Cc1ccc2c(c1)OCO2 | -27 | -3 | 1.1 | -1 | 0.9 | 6
C=CCNC(=O)CC(C)C(CCCCC)C(=O)O (stereo not drawn) | 5 | -8 | 1.1 | -7 | 0.9 | -8
Cc1ccc(C(=O)Nc2sc3c(c2C#N)CCCCC3)cc1C | nt | nt | 2.3* | nt | nt | nt
CN(C(=O)CSc1nnc(-c2ccco2)o1)C1CCCCC1 | 50* | 32 | 1.3 | 29 | 0.9 | -2
CC(C)C(=O)Nc1ccc(NC(=O)c2ccccc2Cl)nc1 | 62* | -4 | 1.6 | 38 | 0.9 | 7
Clc1cccc2sc(N3CCCCC3)nc12 | 13 | 16 | 1 | 48 | 1 | 4
O=C(CSc1ncn[nH]1)Nc1nnc(-c2ccccc2)s1 | 56* | 5 | 1.3 | -16 | 1 | -3
Cc1cc2nn(-c3ccccc3)nc2cc1NC(=O)c1cccs1 | 95* | 12 | 1.5 | 38 | 0.9 | 3
